Structures can show the parent of a compound that is named as a salt.
How the values were obtained:
Type in all cases: in vivo
[1] = tested on: male Sprague Dawley rats; assay: SNL-induced tactile allodynia, von Frey; conditions: i.v.
Outline: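 Male Sprague Dawley rats (250–350g) were tested 7 days after SNL surgery, with a fresh baseline taken before dosing. Test compound, comparator or saline followed that baseline. Von Frey up-down method: start at 2 g, each filament applied once for 5 sec, 1 min between stimuli. Positive response was rapid left hind paw withdrawal or licking. Testing ran at 15–180 min post-dose, or until post-SNL baseline.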

[2] = tested on: male CD-1 mice; assay: CFA-induced tactile allodynia, von Frey; conditions: i.v.
[3] = tested on: male CD-1 mice; assay: Warm-water tail-withdrawal assay of acute thermal nociception, i.v.
[4] = tested on: male CD-1 mice; assay: Warm-water tail-withdrawal assay of acute thermal nociception, p.o.
[5] = tested on: male CD-1 mice; assay: Antagonist; conditions: naltrindole 10 mg/kg s.c., -10 min, DPDPE 30 nmol i.c.v.

## NCC1(CC(=O)O)CCCCC1 [gabapentin]
[1]; SNL model, rats (discussion)
  time of peak effects: ~ 90 min
[1]; rats, 7 days after SNL, BBI-11008 18 mg/kg, gabapentin 56 mg/kg
  Area under the Curve (duration of effect, peak dose): 130.2

## CN1CC[C@]23c4c5ccc(O)c4O[C@H]2[C@@H](O)C=C[C@H]3[C@H]1C5 [morphine, Morphine sulfate]
[2]; CFA model, mice (discussion)
  duration of peak effect: 30 to 45 min
[2]; mice, 24 hr after CFA, BBI-11008 10-32 mg/kg, morphine 1-3.2 mg/kg
  time of peak effects, reversal of tactile allodynia: 15 to 30 min
[2]; mice, BBI-11008 32 mg/kg, morphine 3.2 mg/kg, withdrawal threshold vs time
  Area under the Curve (duration of effect, peak dose): 12.85
[3]; BBI-11008 3.2-100 mg/kg, morphine 1-10 mg/kg
  duration of peak antinociception: ~ 60 min
[3]; tail withdrawal (discussion)
  duration of peak effect: ~ 1 hr
[3]; within the dose ranges tested
  overall duration of effect: ~ 120 min
[4]; tail withdrawal (discussion)
  duration of peak effect: ~ 2 hr
[4]; within the dose ranges tested
  overall duration of effect: ~ 180 min

## [D-Pen^2,D-Pen^5]enkephalin [DPDPE]
[5]
  effect of NTI pretreatment on antinociceptive effects: fully blocked

Source: PMC8106974 (Psychopharmacology, 2020)
